Positions of bridges follow the written chain, without caps; N, C: chain ends. Residues, ends and D or L forms follow the SMILES beside them.
Molecular target: Sodium channel protein type 5 subunit alpha (Homo sapiens, UniProt Q14524)
Assay: Inhibition of human Nav1.5 expressed in HEK293 cells assessed as inward peak current by ion-works quattro patch clamp electrophysiology method
Format: cell-based
Procedure, shortened: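 Stable HEK293 line expressing human NaV1.5, recorded by population patch clamp on the IonWorks Quattro.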

Sodium channel protein type 5 subunit alpha, sequence (Q14524 whole entry): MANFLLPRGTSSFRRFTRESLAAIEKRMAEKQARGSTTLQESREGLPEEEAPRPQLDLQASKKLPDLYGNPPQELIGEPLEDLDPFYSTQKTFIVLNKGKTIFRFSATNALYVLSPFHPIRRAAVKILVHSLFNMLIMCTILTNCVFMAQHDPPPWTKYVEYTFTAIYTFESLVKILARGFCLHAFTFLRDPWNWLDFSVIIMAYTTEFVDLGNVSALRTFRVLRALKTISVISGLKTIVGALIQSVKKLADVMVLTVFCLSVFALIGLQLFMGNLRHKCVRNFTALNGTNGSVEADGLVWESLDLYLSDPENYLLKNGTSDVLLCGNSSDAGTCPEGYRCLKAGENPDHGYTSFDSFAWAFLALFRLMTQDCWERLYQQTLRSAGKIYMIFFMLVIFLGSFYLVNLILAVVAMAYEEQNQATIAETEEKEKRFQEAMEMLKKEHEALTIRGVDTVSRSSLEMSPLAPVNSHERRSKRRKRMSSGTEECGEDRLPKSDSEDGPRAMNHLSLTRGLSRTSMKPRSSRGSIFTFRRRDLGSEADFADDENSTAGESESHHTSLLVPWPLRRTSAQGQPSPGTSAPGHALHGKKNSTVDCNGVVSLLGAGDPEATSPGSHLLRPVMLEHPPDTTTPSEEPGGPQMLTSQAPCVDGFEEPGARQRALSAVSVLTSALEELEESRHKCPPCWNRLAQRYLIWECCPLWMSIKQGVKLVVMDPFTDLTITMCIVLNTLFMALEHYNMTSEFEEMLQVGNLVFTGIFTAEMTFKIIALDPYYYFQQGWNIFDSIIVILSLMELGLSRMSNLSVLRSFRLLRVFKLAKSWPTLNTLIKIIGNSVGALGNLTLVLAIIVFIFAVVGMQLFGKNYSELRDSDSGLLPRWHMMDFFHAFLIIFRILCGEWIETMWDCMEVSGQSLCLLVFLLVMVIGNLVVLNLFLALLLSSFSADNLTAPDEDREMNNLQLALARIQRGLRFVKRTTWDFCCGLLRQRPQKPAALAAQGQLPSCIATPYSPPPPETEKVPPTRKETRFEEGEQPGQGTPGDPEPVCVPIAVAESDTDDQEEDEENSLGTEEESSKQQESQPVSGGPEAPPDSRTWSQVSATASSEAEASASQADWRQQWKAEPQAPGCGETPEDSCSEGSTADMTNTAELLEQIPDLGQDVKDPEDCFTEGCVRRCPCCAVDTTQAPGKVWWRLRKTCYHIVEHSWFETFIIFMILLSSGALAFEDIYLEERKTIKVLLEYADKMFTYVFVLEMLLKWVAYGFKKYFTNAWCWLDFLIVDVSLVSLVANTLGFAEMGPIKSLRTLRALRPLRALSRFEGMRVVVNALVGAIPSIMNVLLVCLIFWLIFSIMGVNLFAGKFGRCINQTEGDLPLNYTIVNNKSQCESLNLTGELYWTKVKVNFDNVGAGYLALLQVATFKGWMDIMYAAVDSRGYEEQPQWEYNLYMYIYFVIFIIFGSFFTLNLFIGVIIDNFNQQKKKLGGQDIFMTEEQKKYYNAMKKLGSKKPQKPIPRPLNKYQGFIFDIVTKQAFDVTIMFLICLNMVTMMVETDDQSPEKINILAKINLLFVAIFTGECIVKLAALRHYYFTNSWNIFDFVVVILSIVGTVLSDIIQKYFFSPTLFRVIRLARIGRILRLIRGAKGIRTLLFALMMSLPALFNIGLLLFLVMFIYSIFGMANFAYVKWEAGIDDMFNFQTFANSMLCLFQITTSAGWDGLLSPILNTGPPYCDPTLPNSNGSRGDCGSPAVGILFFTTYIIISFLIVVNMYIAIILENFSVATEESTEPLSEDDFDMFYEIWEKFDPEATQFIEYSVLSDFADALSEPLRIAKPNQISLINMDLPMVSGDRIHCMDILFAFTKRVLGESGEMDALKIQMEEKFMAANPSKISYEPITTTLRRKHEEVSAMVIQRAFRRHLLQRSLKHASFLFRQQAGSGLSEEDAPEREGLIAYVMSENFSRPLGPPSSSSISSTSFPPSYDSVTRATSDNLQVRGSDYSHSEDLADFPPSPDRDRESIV

Compound	IC50
CC[C@H](C)[C@@H]1NC(=O)[C@@H]2CSSC[C@@H]3NC(=O)[C@H](C(C)C)NC(=O)[C@H](CC(C)C)NC(=O)[C@H](CC(N)=O)NC(=O)[C@@H]4CCCN4C(=O)[C@H](CCCNC(=N)N)NC(=O)[C@H](CSSC[C@H](NC(=O)[C@@H](N)CC(=O)O)C(=O)N[C@@H](CC(C)C)C(=O)NCC(=O)N[C@@H](Cc4ccccc4)C(=O)N[C@@H](CCSC)C(=O)N[C@@H](CCCNC(=N)N)C(=O)N[C@@H](CCCCN)C(=O)N2)NC(=O)[C@H](CSSC[C@@H](C(=O)N[C@@H](CCCCN)C(=O)N[C@@H](Cc2ccc(O)cc2)C(=O)N[C@@H](CCC(=O)O)C(=O)N[C@@H](Cc2ccccc2)C(N)=O)NC(=O)[C@H](Cc2c[nH]c4ccccc24)NC(=O)[C@H](CCCCN)NC(=O)[C@H](Cc2cnc[nH]2)NC(=O)[C@H]([C@@H](C)O)NC(=O)[C@H](CCCNC(=N)N)NC(=O)[C@H](CO)NC3=O)NC(=O)[C@H](CCCCN)NC(=O)[C@H](CC(=O)O)NC(=O)[C@H](CC(N)=O)NC(=O)[C@H](CC(=O)O)NC(=O)[C@@H]2CCCN2C1=O (H-DCLGFMRKCIPDNDKCCRPNLVCSRTHKWCKYEF-NH2; disulfide 2-17, 9-23, 16-30)	> 5 µM
CSCC[C@@H]1NC(=O)[C@H](Cc2ccccc2)NC(=O)CNC(=O)[C@H](CC(C)C)NC(=O)[C@@H](NC(=O)[C@@H](N)CC(=O)O)CSSC[C@@H]2NC(=O)[C@@H]3CSSC[C@@H](C(=O)N[C@@H](CCCCN)C(=O)N[C@@H](Cc4ccc(O)cc4)C(=O)N[C@H](C(=O)N[C@@H](Cc4ccccc4)C(N)=O)C(C)C)NC(=O)[C@H](Cc4c[nH]c5ccccc45)NC(=O)[C@H](CCCCN)NC(=O)[C@H](Cc4cnc[nH]4)NC(=O)[C@H]([C@@H](C)O)NC(=O)[C@H](CCCNC(=N)N)NC(=O)[C@H](CO)NC(=O)[C@H](CSSC[C@H](NC(=O)[C@H](CCCCN)NC(=O)[C@H](CCCNC(=N)N)NC1=O)C(=O)N[C@@H](Cc1ccccc1)C(=O)N1CCC[C@H]1C(=O)N[C@@H](CC(=O)O)C(=O)N[C@@H](CC(N)=O)C(=O)N[C@@H](CC(=O)O)C(=O)N[C@@H](CCCCN)C(=O)N3)NC(=O)[C@H](C(C)C)NC(=O)[C@H](CC(C)C)NC(=O)[C@H](CC(N)=O)NC(=O)[C@@H]1CCCN1C(=O)[C@H](CCCNC(=N)N)NC2=O (H-DCLGFMRKCFPDNDKCCRPNLVCSRTHKWCKYVF-NH2; disulfide 2-17, 9-23, 16-30)	> 5 µM
CC[C@H](C)[C@@H]1NC(=O)[C@@H]2CSSC[C@@H]3NC(=O)[C@H](C(C)C)NC(=O)[C@H](CC(C)C)NC(=O)[C@H](CC(N)=O)NC(=O)[C@@H]4CCCN4C(=O)[C@H](CCCNC(=N)N)NC(=O)[C@H](CSSC[C@H](NC(=O)[C@@H](N)CC(=O)O)C(=O)N[C@@H](CC(C)C)C(=O)NCC(=O)N[C@@H](Cc4ccccc4)C(=O)N[C@@H](CCSC)C(=O)N[C@@H](CCCNC(=N)N)C(=O)N[C@@H](CCCCN)C(=O)N2)NC(=O)[C@H](CSSC[C@@H](C(=O)N[C@@H](CCCCN)C(=O)N[C@@H](Cc2ccc(O)cc2)C(=O)N[C@H](C(N)=O)C(C)C)NC(=O)[C@H](Cc2c[nH]c4ccccc24)NC(=O)[C@H](CCCCN)NC(=O)[C@H](Cc2cnc[nH]2)NC(=O)[C@H]([C@@H](C)O)NC(=O)[C@H](CCCNC(=N)N)NC(=O)[C@H](CO)NC3=O)NC(=O)[C@H](CCCCN)NC(=O)[C@H](CC(=O)O)NC(=O)[C@H](CC(N)=O)NC(=O)[C@H](CC(=O)O)NC(=O)[C@@H]2CCCN2C1=O (H-DCLGFMRKCIPDNDKCCRPNLVCSRTHKWCKYV-NH2; disulfide 2-17, 9-23, 16-30)	> 5 µM
CC[C@H](C)[C@@H]1NC(=O)[C@@H]2CSSC[C@@H]3NC(=O)[C@H](C(C)C)NC(=O)[C@H](CC(C)C)NC(=O)[C@H](CC(N)=O)NC(=O)[C@@H]4CCCN4C(=O)[C@H](CCCNC(=N)N)NC(=O)[C@H](CSSC[C@H](NC(=O)[C@@H](N)CC(=O)O)C(=O)N[C@@H](CC(C)C)C(=O)NCC(=O)N[C@@H](Cc4ccccc4)C(=O)N[C@@H](CCSC)C(=O)N[C@@H](CCCNC(=N)N)C(=O)N[C@@H](CCCCN)C(=O)N2)NC(=O)[C@H](CSSC[C@@H](C(=O)N[C@@H](CCCCN)C(=O)N[C@@H](Cc2ccc(O)cc2)C(=O)N[C@@H](Cc2c[nH]c4ccccc24)C(=O)N[C@@H](Cc2ccccc2)C(N)=O)NC(=O)[C@H](Cc2c[nH]c4ccccc24)NC(=O)[C@H](CCCCN)NC(=O)[C@H](Cc2c[nH]cn2)NC(=O)[C@H]([C@@H](C)O)NC(=O)[C@H](CCCNC(=N)N)NC(=O)[C@H](CO)NC3=O)NC(=O)[C@H](CCCCN)NC(=O)[C@H](CC(=O)O)NC(=O)[C@H](CC(N)=O)NC(=O)[C@H](CC(=O)O)NC(=O)[C@@H]2CCCN2C1=O (H-DCLGFMRKCIPDNDKCCRPNLVCSRTHKWCKYWF-NH2; disulfide 2-17, 9-23, 16-30)	> 5 µM
CC[C@H](C)[C@@H]1NC(=O)[C@@H]2CSSC[C@@H]3NC(=O)[C@H](C(C)C)NC(=O)[C@H](CC(C)C)NC(=O)[C@H](CC(N)=O)NC(=O)[C@@H]4CCCN4C(=O)[C@H](CCCNC(=N)N)NC(=O)[C@H](CSSC[C@H](NC(=O)[C@@H](N)CC(=O)O)C(=O)N[C@@H](CC(C)C)C(=O)NCC(=O)N[C@@H](Cc4ccccc4)C(=O)N[C@@H](CCSC)C(=O)N[C@@H](CCCNC(=N)N)C(=O)N[C@@H](CCCCN)C(=O)N2)NC(=O)[C@H](CSSC[C@@H](C(=O)N[C@@H](CCCCN)C(=O)N[C@@H](Cc2ccc(O)cc2)C(=O)N[C@H](C(=O)N[C@@H](Cc2ccccc2)C(N)=O)C(C)C)NC(=O)[C@H](Cc2c[nH]c4ccccc24)NC(=O)[C@H](CCCCN)NC(=O)[C@H](Cc2cnc[nH]2)NC(=O)[C@H]([C@@H](C)O)NC(=O)[C@H](CCCCN)NC(=O)[C@H](CO)NC3=O)NC(=O)[C@H](CCCCN)NC(=O)[C@H](CC(=O)O)NC(=O)[C@H](CC(N)=O)NC(=O)[C@H](CC(=O)O)NC(=O)[C@@H]2CCCN2C1=O (H-DCLGFMRKCIPDNDKCCRPNLVCSKTHKWCKYVF-NH2; disulfide 2-17, 9-23, 16-30)	> 5 µM
CC[C@H](C)[C@@H]1NC(=O)[C@@H]2CSSC[C@@H]3NC(=O)[C@H](C(C)C)NC(=O)[C@H](CC(C)C)NC(=O)[C@H](CC(N)=O)NC(=O)[C@@H]4CCCN4C(=O)[C@H](CCCNC(=N)N)NC(=O)[C@H](CSSC[C@H](NC(=O)[C@@H](N)CCC(=O)O)C(=O)N[C@@H](CC(C)C)C(=O)NCC(=O)N[C@@H](Cc4ccccc4)C(=O)N[C@@H](CCSC)C(=O)N[C@@H](CCCNC(=N)N)C(=O)N[C@@H](CCCCN)C(=O)N2)NC(=O)[C@H](CSSC[C@@H](C(=O)N[C@@H](CCCCN)C(=O)N[C@@H](Cc2ccc(O)cc2)C(=O)N[C@H](C(=O)N[C@@H](Cc2ccccc2)C(N)=O)C(C)C)NC(=O)[C@H](Cc2c[nH]c4ccccc24)NC(=O)[C@H](CCCCN)NC(=O)[C@H](Cc2cnc[nH]2)NC(=O)[C@H]([C@@H](C)O)NC(=O)[C@H](CCCNC(=N)N)NC(=O)[C@H](CO)NC3=O)NC(=O)[C@H](CCCCN)NC(=O)[C@H](CC(=O)O)NC(=O)[C@H](CC(N)=O)NC(=O)[C@H](CC(=O)O)NC(=O)[C@@H]2CCCN2C1=O (H-ECLGFMRKCIPDNDKCCRPNLVCSRTHKWCKYVF-NH2; disulfide 2-17, 9-23, 16-30)	> 5 µM

Source: ChEMBL document CHEMBL3797186, “Single Residue Substitutions That Confer Voltage-Gated Sodium Ion Channel Subtype Selectivity in the NaV1.7 Inhibitory Peptide GpTx-1” (J Med Chem, 2016)
